Data as given in ChEMBL document CHEMBL1122831, “Synthesis and structure-activity relationships of novel arylfluoroquinolone antibacterial agents” (1985).
Values after ≈ are worked out from the molar mass of the structure shown.

How the values were obtained:
Format in all cases: functional
[1] = tested on: Staphylococcus epidermidis; test: Minimum inhibition concentration in vitro determined against Staphylococcus epidermidis 3519
Method in brief: (§1)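 Agar dilution on brain-heart infusion (BHI) agar with twofold dilutions from a 2000 µg/mL stock, giving final test concentrations of 200-0.005 µg/mL. Organisms were grown overnight in BHI broth at 36 °C, and about 10⁴ organisms were inoculated per plate. Plates were incubated 18 h at 36 °C. MIC was the lowest concentration with no visible growth.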

Pseudomonas aeruginosa [2] = test: Minimum inhibition concentration in vitro determined against Pseudomona aeruginosa 5007; method in brief: as §1
Streptococcus pyogenes = test: Minimum inhibition concentration in vitro determined against Streptococcus pyogenes 930; method in brief: as §1
Pseudomonas aeruginosa [3] = test: Minimum inhibition concentration in vitro determined against Pseudomona aeruginosa K799/WT; method in brief: as §1
Enterococcus faecium [4] = test: 0 Minimum inhibition concentration was determined against Streptococcus faecium ATCC 8043 (in vitro); method in brief: as §1
Staphylococcus aureus [5] = test: Minimum inhibition concentration in vitro determined against Staphylococcus aureus CMX 686B; method in brief: as §1
Escherichia coli [6] = test: Minimum inhibition concentration in vitro determined against Escherichia coli juhl; method in brief: as §1
Klebsiella pneumoniae = test: Minimum inhibition concentration in vitro determined against Klebsiella pneumoniae 8045; method in brief: as §1
Klebsiella aerogenes = test: Minimum inhibition concentration in vitro determined against Enterobacteri aerogenes ATCC 13048; method in brief: as §1
Staphylococcus aureus [7] = test: Minimum inhibition concentration in vitro determined against Staphylococcus aureus ATCC 6538P; method in brief: as §1
Acinetobacter = test: Minimum inhibition concentration in vitro determined against Acinetobacter sp CMX669; method in brief: as §1
Enterococcus faecium [8] = test: Minimum inhibition concentration in vitro determined against Streptococcus faecium ATCC 8043; method in brief: as §1
Escherichia coli [9] = test: Compound was evaluated for inhibitory activity against Escherichia coli Juhl (in vivo); conditions: in the assay text read “in vitro” for “in vivo”
Mus musculus [10] = test: In vivio inhibitory activity against Escherichia coli Juhl after subcutaneous administration in mice; conditions: sc
Method in brief: (§2)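 Female CF-1 mice (~20 g) were infected ip with 0.5 mL of an 18-h BHI culture of E. coli Juhl in 5% hog gastric mucin at 100× LD50. The LD50 had been set beforehand by 10-fold dilutions and Reed-Muench. Compound in water or dilute NaOH was given sc or po, split equally at 1 and 5 h post-infection. Groups of 10 mice got ≥3 doses, with 10 untreated controls. ED50 was calculated from day-6 cumulative mortality by trimmed Logit.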

Mus musculus [11] = test: In vivo inhibitory activity against Escherichia coli Juhl after peroral administration in mice; conditions: po; method in brief: as §2
Mus musculus [12] = test: In vivo inhibitory activity of teh compound against Escherichia coli Juhl after peroral administration in mice; conditions: po; method in brief: as §2
[13] = Escherichia coli, read-out: MIC

Row | SMILES | MIC [1] [mg/L] | MIC (Pseudomonas aeruginosa [2]) [mg/L] | MIC (Streptococcus pyogenes) [mg/L] | MIC (Pseudomonas aeruginosa [3]) [mg/L] | MIC (Enterococcus faecium [4]) [mg/L] | MIC (Staphylococcus aureus [5]) [mg/L] | MIC (Escherichia coli [6]; [13]) [mg/L] | MIC (Klebsiella pneumoniae) [mg/L] | MIC (Klebsiella aerogenes) [mg/L] | MIC (Staphylococcus aureus [7]) [mg/L] | MIC (Acinetobacter) [mg/L] | MIC (Enterococcus faecium [8]) [mg/L] | MIC (Escherichia coli [9]) [mg/L] | ED50 (Mus musculus [10]) [mg/kg] | ED50 (Mus musculus [11]) [mg/kg] | MIC (Escherichia coli [6]) [mg/L] | ED50 (Mus musculus [12]) [mg/kg]
1 | CN1CCN(c2cc3c(cc2F)c(=O)c(C(=O)O)cn3-c2ccc3c(c2)OCO3)CC1 | 1.56 (≈ 3.67 µM) | 6.2 (≈ 14.6 µM) | 12.5 (≈ 29.4 µM) | 6.2 (≈ 14.6 µM) | 50 (≈ 118 µM) | 0.78 (≈ 1.83 µM) | 0.78 (≈ 1.83 µM) | 0.2 (≈ 0.47 µM) | 0.78 (≈ 1.83 µM) | 0.78 (≈ 1.83 µM) | 0.78 (≈ 1.83 µM) | – | – | – | – | – | –
2 | Cc1ccccc1-n1cc(C(=O)O)c(=O)c2cc(F)c(N3CCN(C)CC3)cc21 | 3.1 (≈ 7.84 µM) | 25 (≈ 63.2 µM) | 50 (≈ 126 µM) | 12.5 (≈ 31.6 µM) | – | 3.1 (≈ 7.84 µM) | 1.56 (≈ 3.95 µM) | 1.56 (≈ 3.95 µM) | 3.1 (≈ 7.84 µM) | 3.1 (≈ 7.84 µM) | 1.56 (≈ 3.95 µM) | 50 (≈ 126 µM) | – | – | – | – | –
3 | CC(C)N(C)c1cc2c(cc1F)c(=O)c(C(=O)O)cn2-c1ccc(F)cc1 | 1.56 (≈ 4.19 µM) | 100 (≈ 269 µM) | 12.5 (≈ 33.6 µM) | 50 (≈ 134 µM) | – | 0.78 (≈ 2.09 µM) | 6.2 (≈ 16.7 µM) | 3.1 (≈ 8.33 µM) | 6.2 (≈ 16.7 µM) | 0.78 (≈ 2.09 µM) | 12.5 (≈ 33.6 µM) | 12.5 (≈ 33.6 µM) | – | – | – | – | –
4 | CCn1cc(C(=O)O)c(=O)c2cc(F)c(N3CCNCC3)cc21 [NORFLOXACIN] | 1.56 (≈ 4.89 µM) | 0.39 (≈ 1.22 µM) | 3.1 (≈ 9.71 µM) | 0.39 (≈ 1.22 µM) | – | 0.78 (≈ 2.44 µM) | 0.1 (≈ 0.313 µM) | 0.1 (≈ 0.313 µM) | 0.2 (≈ 0.626 µM) | 0.78 (≈ 2.44 µM) | 6.2 (≈ 19.4 µM) | 0.78 (≈ 2.44 µM) | – | 0.6 | 15.1 | 0.1 (≈ 0.313 µM) | –
5 | O=C(O)c1cn(-c2ccc(F)cc2)c2cc(N3CCNCC3)c(F)cc2c1=O [SARAFLOXACIN] | 0.39 (≈ 1.01 µM) | 0.39 (≈ 1.01 µM) | 0.78 (≈ 2.02 µM) | 0.39 (≈ 1.01 µM) | – | 0.2 (≈ 0.519 µM) | 0.05 (≈ 0.13 µM) | 0.02 (≈ 0.0519 µM) | 0.2 (≈ 0.519 µM) | 0.2 (≈ 0.519 µM) | 0.2 (≈ 0.519 µM) | 1.56 (≈ 4.05 µM) | 0.05 (≈ 0.13 µM) | 0.6 | – | – | 4.3

Further compounds by falling MIC [1], results first:

Row | MIC [1] [mg/L] | MIC (Pseudomonas aeruginosa [2]) [mg/L] | MIC (Streptococcus pyogenes) [mg/L] | MIC (Pseudomonas aeruginosa [3]) [mg/L] | MIC (Enterococcus faecium [4]) [mg/L] | MIC (Staphylococcus aureus [5]) [mg/L] | MIC (Escherichia coli [6]; [13]) [mg/L] | MIC (Klebsiella pneumoniae) [mg/L] | MIC (Klebsiella aerogenes) [mg/L] | MIC (Staphylococcus aureus [7]) [mg/L] | MIC (Acinetobacter) [mg/L] | MIC (Enterococcus faecium [8]) [mg/L] | MIC (Escherichia coli [9]) [mg/L] | SMILES | ED50 (Mus musculus [10]) [mg/kg] | ED50 (Mus musculus [11]) [mg/kg] | MIC (Escherichia coli [6]) [mg/L] | ED50 (Mus musculus [12]) [mg/kg]
6 | 0.39 (≈ 0.976 µM) | 1.56 (≈ 3.91 µM) | 1.56 (≈ 3.91 µM) | 1.56 (≈ 3.91 µM) | – | 0.2 (≈ 0.501 µM) | 0.2 (≈ 0.501 µM) | 0.1 (≈ 0.25 µM) | 0.78 (≈ 1.95 µM) | 0.2 (≈ 0.501 µM) | 0.2 (≈ 0.501 µM) | 1.56 (≈ 3.91 µM) | 0.2 (≈ 0.501 µM) | CN1CCN(c2cc3c(cc2F)c(=O)c(C(=O)O)cn3-c2ccc(F)cc2)CC1 [DIFLOXACIN] | 1.6 | 3.1 | – | –
7 | 0.2 (≈ 0.518 µM) | 3.1 (≈ 8.02 µM) | 1.56 (≈ 4.04 µM) | 3.1 (≈ 8.02 µM) | – | < 0.1 | 0.2 (≈ 0.518 µM) | 0.2 (≈ 0.518 µM) | 0.78 (≈ 2.02 µM) | < 0.1 | 0.39 (≈ 1.01 µM) | 1.56 (≈ 4.04 µM) | – | O=C(O)c1cn(-c2ccc(F)cc2)c2cc(N3CCC(O)C3)c(F)cc2c1=O (stereo unspecified) | – | – | – | –
